# Results published in ChEMBL document CHEMBL4219120, “Synthesis and SAR study of new hydroxy and chloro-substituted 2,4-diphenyl 5H-chromeno[4,3-b]pyridines as selective topoisomerase IIα-targeting anticancer agents” (Bioorg Med Chem, 2018).
# Calls of active or inactive are those of the source. No cut-off for these calls is given here.
# Key:
# [1] = target: DNA topoisomerase 2-alpha (Homo sapiens) (UniProt P11388); assay: Inhibition of recombinant human topoisomerase 2alpha assessed as decrease in relaxation of supercoiled pBR322 DNA at 100 uM after 30 mins by agarose gel electrophoresis relative to control
# Chain of DNA topoisomerase 2-alpha (Homo sapiens) (P11388 whole entry): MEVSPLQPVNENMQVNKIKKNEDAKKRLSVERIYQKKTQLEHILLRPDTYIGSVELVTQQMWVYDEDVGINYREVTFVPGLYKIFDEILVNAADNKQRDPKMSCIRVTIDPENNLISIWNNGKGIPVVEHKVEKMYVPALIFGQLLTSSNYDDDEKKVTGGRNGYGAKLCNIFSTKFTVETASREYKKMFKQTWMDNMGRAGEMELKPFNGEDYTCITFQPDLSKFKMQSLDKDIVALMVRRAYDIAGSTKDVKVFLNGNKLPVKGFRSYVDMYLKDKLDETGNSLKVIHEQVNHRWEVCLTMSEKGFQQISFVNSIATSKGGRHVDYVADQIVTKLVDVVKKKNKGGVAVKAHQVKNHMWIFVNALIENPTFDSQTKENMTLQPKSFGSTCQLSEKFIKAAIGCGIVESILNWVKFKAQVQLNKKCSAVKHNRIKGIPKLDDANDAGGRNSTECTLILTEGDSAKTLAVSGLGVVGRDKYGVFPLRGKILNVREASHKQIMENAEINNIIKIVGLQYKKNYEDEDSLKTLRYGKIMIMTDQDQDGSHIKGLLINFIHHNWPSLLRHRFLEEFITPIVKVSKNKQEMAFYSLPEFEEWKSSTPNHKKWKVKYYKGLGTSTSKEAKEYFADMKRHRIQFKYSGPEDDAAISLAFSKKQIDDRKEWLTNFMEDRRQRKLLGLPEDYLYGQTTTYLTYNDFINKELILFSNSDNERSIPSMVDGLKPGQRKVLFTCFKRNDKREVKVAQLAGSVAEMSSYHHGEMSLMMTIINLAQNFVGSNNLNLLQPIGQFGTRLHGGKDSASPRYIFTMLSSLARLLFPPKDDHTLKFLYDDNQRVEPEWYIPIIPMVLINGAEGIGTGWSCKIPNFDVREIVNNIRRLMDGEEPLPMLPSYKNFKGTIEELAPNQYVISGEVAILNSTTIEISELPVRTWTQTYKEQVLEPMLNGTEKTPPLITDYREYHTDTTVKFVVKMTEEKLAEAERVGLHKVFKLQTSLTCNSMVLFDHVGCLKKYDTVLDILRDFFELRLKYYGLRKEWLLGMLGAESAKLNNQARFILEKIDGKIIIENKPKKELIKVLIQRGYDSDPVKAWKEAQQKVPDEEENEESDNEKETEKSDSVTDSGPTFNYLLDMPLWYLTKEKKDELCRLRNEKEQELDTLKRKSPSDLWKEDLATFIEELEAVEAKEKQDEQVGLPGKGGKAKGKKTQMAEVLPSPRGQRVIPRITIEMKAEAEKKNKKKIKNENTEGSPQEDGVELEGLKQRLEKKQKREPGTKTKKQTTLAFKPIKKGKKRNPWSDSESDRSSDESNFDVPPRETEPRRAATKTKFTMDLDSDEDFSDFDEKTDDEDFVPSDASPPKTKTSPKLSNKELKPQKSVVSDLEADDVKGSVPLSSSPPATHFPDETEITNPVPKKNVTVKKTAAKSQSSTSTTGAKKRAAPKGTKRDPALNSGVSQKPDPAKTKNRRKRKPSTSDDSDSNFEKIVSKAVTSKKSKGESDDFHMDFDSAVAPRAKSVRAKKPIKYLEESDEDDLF
# Method in brief: (§1)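 Recombinant human topo IIα (1 unit) with 100 ng supercoiled pBR322 in 10 mM Tris-HCl pH 7.9, 50 mM NaCl, 50 mM KCl, 5 mM MgCl2, 1 mM EDTA, 1 mM ATP, 15 µg/mL BSA, 30 min at 37 °C. Quenched with 7 mM EDTA. 0.8% agarose/TAE gel, 50 V, 1 h; EtBr stain; UV densitometry. Compounds came from 20 mM DMSO stocks. 20 µM was tested only when inhibition at 100 µM exceeded 30%. Etoposide was the positive control.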
# [2] = target: DNA topoisomerase 2-alpha (Homo sapiens) (UniProt P11388); assay: Inhibition of recombinant human topoisomerase 2alpha assessed as decrease in relaxation of supercoiled pBR322 DNA at 20 uM after 30 mins by agarose gel electrophoresis relative to control; method in brief: as §1
# [3] = target: T1, DNA topoisomerase 1 (Homo sapiens) (UniProt P11387); assay: Inhibition of recombinant human topoisomerase 1 assessed as decrease in relaxation of supercoiled pBR322 DNA at 100 uM after 30 mins by agarose gel electrophoresis relative to control
# T1 sequence (whole entry): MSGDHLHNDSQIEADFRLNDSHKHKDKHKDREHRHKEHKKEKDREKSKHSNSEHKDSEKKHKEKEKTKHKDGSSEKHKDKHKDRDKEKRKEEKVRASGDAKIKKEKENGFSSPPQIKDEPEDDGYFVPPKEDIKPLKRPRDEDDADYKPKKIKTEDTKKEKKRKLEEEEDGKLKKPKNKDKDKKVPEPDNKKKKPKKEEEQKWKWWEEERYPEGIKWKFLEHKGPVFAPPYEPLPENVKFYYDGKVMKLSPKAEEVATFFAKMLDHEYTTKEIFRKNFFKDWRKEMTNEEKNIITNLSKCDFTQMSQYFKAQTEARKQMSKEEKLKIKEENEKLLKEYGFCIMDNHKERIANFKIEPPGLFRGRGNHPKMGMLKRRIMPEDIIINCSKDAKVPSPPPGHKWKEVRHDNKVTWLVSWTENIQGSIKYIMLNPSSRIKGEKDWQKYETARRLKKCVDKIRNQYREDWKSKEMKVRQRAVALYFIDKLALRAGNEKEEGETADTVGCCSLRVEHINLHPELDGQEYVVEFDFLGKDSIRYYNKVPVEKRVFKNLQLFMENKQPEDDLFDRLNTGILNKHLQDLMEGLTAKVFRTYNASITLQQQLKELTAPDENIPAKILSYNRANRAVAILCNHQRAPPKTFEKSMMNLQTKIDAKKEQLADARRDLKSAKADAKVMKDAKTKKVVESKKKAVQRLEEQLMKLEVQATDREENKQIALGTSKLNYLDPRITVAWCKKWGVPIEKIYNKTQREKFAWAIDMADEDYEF
# Method in brief: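 Supercoiled pBR322 (100 ng) with 1 unit recombinant human topo I in 10 mM Tris-HCl pH 7.9, 150 mM NaCl, 0.1% BSA, 0.1 mM spermidine, 5% glycerol, 30 min at 37 °C. Stopped with SDS/dye stop solution. Run on 0.8% agarose in TAE, 50 V, 1 h; EtBr-stained; bands quantitated under UV. Compounds came from 20 mM DMSO stocks. 20 µM was tested only when inhibition at 100 µM exceeded 30%. Camptothecin was the positive control.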
# HCT-15 = assay: Antiproliferative activity against human HCT15 cells after 72 hrs by CCK-8 assay; format: functional, cell-based; conditions: HCT-15, 72 h
# Method in brief: (§2)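 Cells seeded at 2-4 x 10^4 per well and grown overnight in medium with 10% FBS (37 °C, 5% CO2). After 4 h FBS starvation, medium was replaced with medium containing graded compound concentrations for 72 h. CCK-8 was added for 4 h more, then absorbance read at 450 nm. IC50 came from a four-parameter logistic fit. Mean ± S.D. of three experiments, each in triplicate.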
# T47D = assay: Antiproliferative activity against human T47D cells after 72 hrs by CCK-8 assay; format: functional, cell-based; method in brief: as §2
# HeLa [4] = assay: Antiproliferative activity against human HeLa cells after 72 hrs by CCK-8 assay; format: functional, cell-based; method in brief: as §2
# HeLa [5] = assay: Potency index, ratio of etoposide IC50 to compound IC50 for human HeLa cells; format: functional
# HeLa [6] = assay: Potency index, ratio of adriamycin IC50 to compound IC50 for human HeLa cells; format: functional
# [7] = target: DNA topoisomerase 2-alpha (Homo sapiens) (UniProt P11388); assay: Potency index, ratio of compound effect for recombinant human topoisomerase 2alpha to etoposide effect for recombinant human topoisomerase 2alpha at 20 uM
# [8] = target: DNA topoisomerase 2-alpha (Homo sapiens) (UniProt P11388); assay: Inhibition of recombinant human topoisomerase 2alpha assessed as decrease in relaxation of supercoiled pBR322 DNA at 100 uM after 30 mins by agarose gel electrophoresis relative to etoposide
# [9] = target: DNA topoisomerase 2-alpha (Homo sapiens) (UniProt P11388); assay: Inhibition of recombinant human topoisomerase 2alpha assessed as decrease in relaxation of supercoiled pBR322 DNA at 20 uM after 30 mins by agarose gel electrophoresis relative to etoposide
# [10] = target: T1, DNA topoisomerase 1 (Homo sapiens); assay: Inhibition of recombinant human topoisomerase 1 assessed as decrease in relaxation of supercoiled pBR322 DNA at 100 uM after 30 mins by agarose gel electrophoresis relative to camptothecin
inhibition [1],inhibition [2],inhibition [3],IC50 (HCT-15),IC50 (T47D),IC50 (HeLa [4]),fold change (FC) [8],fold change (FC) [9],fold change (FC) [10],SMILES,Ratio IC50 (HeLa [5]),Ratio IC50 (HeLa [6]),Ratio [7]
79.5%,12.1%,22.8%,3410 nM,1270 nM,660 nM,,,,Oc1ccc(-c2cc(-c3cccc(Cl)c3)c3c(n2)-c2ccccc2OC3)cc1,15.2,2.6,
82.7%,74.5%,inactive,1740 nM,750 nM,2110 nM,1.24,2.1,inactive,Oc1ccc(-c2cc(-c3ccccc3Cl)nc3c2COc2ccccc2-3)cc1,,,2
